Measurements: ChEMBL document CHEMBL1139871, “Selective urokinase-type plasminogen activator inhibitors. 4. 1-(7-sulfonamidoisoquinolinyl)guanidines” (J Med Chem, 2007)
Values after ≈ are worked out from the molar mass of the structure shown.

Experiments:
[1] = target: T1, Urokinase-type plasminogen activator (Homo sapiens, UniProt P00749)
Plasminogen [2] = target: T2, Plasminogen (Homo sapiens, UniProt P00747); assay: Inhibition of human plasmin
How it was run: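 Human plasmin 0.7 µg/mL with 0.2 mM Chromozym-PL and varied inhibitor in Tris pH 8.1/NaCl buffer. Preincubated 15 min at 37 °C, then 30 min at 37 °C with substrate. A405 background-subtracted, % inhibition plotted for IC50.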

[3] = target: T3, Tissue-type plasminogen activator (Homo sapiens, UniProt P00750); assay: Inhibition of human tPA
How it was run: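 Human one-chain tPA 0.4 µg/mL (final) with 0.1 mg/mL tPA stimulator, preincubated 15 min at 37 °C with inhibitor in 75 mM Tris pH 8.1, 50 mM NaCl. Then 0.4 mM S-2288 (H-D-Ile-Pro-Arg-pNA) added, 60 min at 37 °C. A405 read after preincubation and after substrate incubation, background subtracted. IC50 from % inhibition vs concentration. Ki = IC50/(1+[S]/Km), Km 250 µM.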
Target sequence in this assay (P00750 whole entry): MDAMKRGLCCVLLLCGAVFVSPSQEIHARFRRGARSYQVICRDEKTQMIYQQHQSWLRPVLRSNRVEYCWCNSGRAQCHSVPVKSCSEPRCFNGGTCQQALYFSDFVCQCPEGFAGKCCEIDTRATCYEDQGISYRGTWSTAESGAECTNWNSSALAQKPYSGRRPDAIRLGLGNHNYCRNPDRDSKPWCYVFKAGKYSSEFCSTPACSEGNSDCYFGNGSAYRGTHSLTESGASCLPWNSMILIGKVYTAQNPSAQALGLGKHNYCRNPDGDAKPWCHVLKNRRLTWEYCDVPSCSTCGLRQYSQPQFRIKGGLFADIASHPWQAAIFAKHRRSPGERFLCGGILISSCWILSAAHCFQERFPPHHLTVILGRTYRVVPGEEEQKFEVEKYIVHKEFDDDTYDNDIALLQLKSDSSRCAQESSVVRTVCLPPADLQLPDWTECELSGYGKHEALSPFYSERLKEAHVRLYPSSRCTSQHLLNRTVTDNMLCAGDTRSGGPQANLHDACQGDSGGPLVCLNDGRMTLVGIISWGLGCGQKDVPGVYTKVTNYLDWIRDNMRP

[4] = target: T3, Tissue-type plasminogen activator; assay: Inhibition of human tPA at 30 uM
How it was run: (§1)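 Human one-chain tPA (0.4 µg/mL final) with 0.1 mg/mL tPA stimulator, preincubated with inhibitor for 15 min at 37 °C in 75 mM Tris pH 8.1, 50 mM NaCl. Then incubated with 0.4 mM S-2288 substrate for 60 min at 37 °C. Absorbance read at 405 nm, background subtracted, and percent inhibition calculated.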
Target sequence in this assay (P00750 36-562 limits assumed): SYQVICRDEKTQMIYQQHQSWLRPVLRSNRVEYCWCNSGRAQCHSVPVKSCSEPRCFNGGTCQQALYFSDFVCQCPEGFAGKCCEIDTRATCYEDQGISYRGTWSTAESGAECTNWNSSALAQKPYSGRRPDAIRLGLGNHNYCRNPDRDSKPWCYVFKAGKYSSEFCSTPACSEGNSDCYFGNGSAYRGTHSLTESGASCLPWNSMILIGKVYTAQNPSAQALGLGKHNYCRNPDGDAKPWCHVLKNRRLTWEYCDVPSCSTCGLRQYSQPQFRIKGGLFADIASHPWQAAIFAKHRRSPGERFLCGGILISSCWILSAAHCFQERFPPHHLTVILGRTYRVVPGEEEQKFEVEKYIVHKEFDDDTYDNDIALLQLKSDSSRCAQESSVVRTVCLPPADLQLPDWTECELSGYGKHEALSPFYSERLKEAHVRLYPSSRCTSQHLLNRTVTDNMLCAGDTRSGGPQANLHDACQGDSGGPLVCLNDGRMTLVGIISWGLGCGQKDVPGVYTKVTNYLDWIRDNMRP

[5] = target: T3, Tissue-type plasminogen activator; assay: Inhibition of human tPA at 100 uM
How it was run: as §1
Target sequence in this assay (P00750 36-562 limits assumed): as above

Plasminogen [6] = target: T2, Plasminogen; assay: Inhibition of human plasmin at 100 uM
How it was run: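 Human plasmin (0.7 µg/mL) preincubated with inhibitor for 15 min at 37 °C in 75 mM Tris pH 8.1, 50 mM NaCl. Then incubated with 0.2 mM Chromozym-PL for 30 min at 37 °C. Absorbance read at 405 nm, background at time zero subtracted, and percent inhibition calculated.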

[7] = Solubility in phosphate buffered saline at pH 6.5; format: physicochemical
How it was run: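 Solubility measured in phosphate-buffered saline, pH 6.5.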

[8] = target: T1, Urokinase-type plasminogen activator; assay: Inhibition of uPA in pig granulation tissue homogenate
[9] = Lipophilicity, log D at pH7.4; format: physicochemical; conditions: buffer, pH 7.4
[10] = target: T4, Coagulation factor VII (Homo sapiens) (UniProt P08709); assay: Inhibition of factor 7a at 10 uM
T4 sequence (whole entry): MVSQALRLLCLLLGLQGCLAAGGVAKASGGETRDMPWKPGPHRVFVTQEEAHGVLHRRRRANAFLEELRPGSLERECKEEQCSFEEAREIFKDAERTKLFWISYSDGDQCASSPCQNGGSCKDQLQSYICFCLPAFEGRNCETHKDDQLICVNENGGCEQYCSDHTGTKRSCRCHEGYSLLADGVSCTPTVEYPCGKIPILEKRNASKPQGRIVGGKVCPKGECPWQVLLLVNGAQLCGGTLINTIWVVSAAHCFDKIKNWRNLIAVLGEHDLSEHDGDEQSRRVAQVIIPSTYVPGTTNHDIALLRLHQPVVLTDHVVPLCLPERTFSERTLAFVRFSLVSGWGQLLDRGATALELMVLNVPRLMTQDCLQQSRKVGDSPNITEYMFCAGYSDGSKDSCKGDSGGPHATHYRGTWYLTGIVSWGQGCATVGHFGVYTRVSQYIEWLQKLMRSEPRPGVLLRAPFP
How it was run: (§2)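 Chromogenic enzyme assays against coagulation proteases: bovine thrombin, human factors VIIa and IXa.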

[11] = target: T1, Urokinase-type plasminogen activator; assay: Inhibition of human uPA in human wound fluid
Prothrombin (Bos taurus) = Prothrombin (Bos taurus) (UniProt P00735); assay: Inhibition of bovine thrombin at 10 uM
How it was run: as §2

[12] = target: Coagulation factor X (Homo sapiens) (UniProt P00742); assay: Inhibition of factor 10a at 10 uM
Coagulation factor X (Homo sapiens), sequence (P00742 41-179 limits assumed): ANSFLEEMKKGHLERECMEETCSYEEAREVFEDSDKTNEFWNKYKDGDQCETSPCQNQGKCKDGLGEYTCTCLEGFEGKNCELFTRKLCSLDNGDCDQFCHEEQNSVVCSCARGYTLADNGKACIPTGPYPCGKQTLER
Coagulation factor X (Homo sapiens), sequence (P00742 235-488 limits assumed): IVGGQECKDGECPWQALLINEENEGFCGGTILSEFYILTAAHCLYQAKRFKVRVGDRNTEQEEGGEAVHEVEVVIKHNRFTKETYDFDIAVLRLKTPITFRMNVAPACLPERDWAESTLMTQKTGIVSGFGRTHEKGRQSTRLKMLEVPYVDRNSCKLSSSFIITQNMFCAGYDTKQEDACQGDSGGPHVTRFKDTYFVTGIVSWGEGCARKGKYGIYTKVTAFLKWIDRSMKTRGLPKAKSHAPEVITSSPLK
How it was run: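 Human coagulation enzyme tested in a chromogenic enzyme assay. Percent inhibition was read at a single inhibitor concentration.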

Homo sapiens [13] = organism: Homo sapiens; assay: Protein binding in human plasma; conditions: read-out: PPB (converted)
Homo sapiens [14] = organism: Homo sapiens; assay: Solubility in human plasma
[15] = Dissociation constant, pKa of the compound; format: physicochemical
Coagulation factor IX = Coagulation factor IX (Homo sapiens, UniProt P00740); assay: Inhibition of factor 9a
Coagulation factor IX, sequence (P00740 47-191 limits assumed): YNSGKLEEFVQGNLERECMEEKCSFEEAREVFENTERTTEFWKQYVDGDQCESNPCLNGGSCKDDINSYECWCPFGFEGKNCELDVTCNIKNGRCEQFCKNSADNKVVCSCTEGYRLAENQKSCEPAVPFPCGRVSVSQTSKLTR
Coagulation factor IX, sequence (P00740 227-461 limits assumed): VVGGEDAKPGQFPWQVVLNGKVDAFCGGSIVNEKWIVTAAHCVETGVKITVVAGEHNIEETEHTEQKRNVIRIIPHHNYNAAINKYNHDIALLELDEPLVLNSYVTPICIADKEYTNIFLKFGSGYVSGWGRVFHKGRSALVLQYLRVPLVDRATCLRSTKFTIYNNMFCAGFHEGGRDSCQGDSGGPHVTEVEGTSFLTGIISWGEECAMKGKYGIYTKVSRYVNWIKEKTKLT
How it was run: as §2

T2 sequence (P00747 97-580 limits assumed): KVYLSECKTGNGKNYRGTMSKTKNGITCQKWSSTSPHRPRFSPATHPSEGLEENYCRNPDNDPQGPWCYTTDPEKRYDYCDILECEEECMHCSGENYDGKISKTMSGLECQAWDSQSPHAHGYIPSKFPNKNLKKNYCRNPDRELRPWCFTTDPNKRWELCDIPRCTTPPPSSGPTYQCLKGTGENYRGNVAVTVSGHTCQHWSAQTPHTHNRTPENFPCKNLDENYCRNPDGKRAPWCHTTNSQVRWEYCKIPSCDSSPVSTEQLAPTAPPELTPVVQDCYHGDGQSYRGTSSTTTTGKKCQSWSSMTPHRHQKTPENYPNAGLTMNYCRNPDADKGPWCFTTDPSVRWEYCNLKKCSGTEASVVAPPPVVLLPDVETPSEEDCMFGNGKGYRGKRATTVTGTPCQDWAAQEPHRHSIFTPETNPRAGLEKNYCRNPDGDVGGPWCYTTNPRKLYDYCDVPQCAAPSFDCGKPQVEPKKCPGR
T2 sequence (P00747 581-810 limits assumed): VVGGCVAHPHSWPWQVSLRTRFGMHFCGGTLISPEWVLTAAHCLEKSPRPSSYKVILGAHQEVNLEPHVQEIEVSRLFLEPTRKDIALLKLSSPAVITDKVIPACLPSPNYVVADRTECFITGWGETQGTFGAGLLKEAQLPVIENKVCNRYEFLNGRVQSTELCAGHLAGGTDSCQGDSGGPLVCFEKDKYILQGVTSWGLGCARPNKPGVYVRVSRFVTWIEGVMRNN

NC(N)=Nc1ncc(Cl)c2ccc(S(=O)(=O)N3CCC[C@@H]3CO)cc12
Ki [1]: 0.16 µM

NC(N)=Nc1ncc(Cl)c2ccc(S(=O)(=O)NC3(C(=O)O)CCCCC3)cc12
Ki (Plasminogen [2]): 39 µM | Ki [1]: 0.008 µM | Ki [3]: > 100 µM

NC(N)=Nc1ncc(Cl)c2ccc(S(=O)(=O)N(CC(=O)O)Cc3ccccc3)cc12
Ki (Plasminogen [2]): > 100 µM | Ki [1]: 0.035 µM | Ki [3]: > 100 µM

NC(N)=Nc1ncc(Cl)c2ccc(S(=O)(=O)NC3(CO)CCCC3)cc12
Ki [1]: 0.067 µM

CC(C)[C@@H](NS(=O)(=O)c1ccc2c(Cl)cnc(N=C(N)N)c2c1)C(=O)O
Ki (Plasminogen [2]): 16 µM | Ki [1]: 0.019 µM | Ki [3]: 38 µM

CN1CCN(S(=O)(=O)c2ccc3c(Cl)cnc(N=C(N)N)c3c2)CC1
Ki [1]: 0.55 µM

CN1CCN(C(=O)C2(NS(=O)(=O)c3ccc4c(Cl)cnc(N=C(N)N)c4c3)CCCC2)CC1
Ki (Plasminogen [2]): 65 µM | Ki [1]: 0.0014 µM | Ki [3]: 34.7 µM

NC(N)=Nc1ncc(Cl)c2ccc(S(=O)(=O)NC3CCCC3)cc12
Ki (Plasminogen [2]): > 100 µM | Ki [1]: 0.071 µM | Ki [3]: > 30 µM | inhibition [4]: < 50%

NC(N)=Nc1ncc(Cl)c2ccc(S(=O)(=O)NCC(=O)O)cc12
Ki (Plasminogen [2]): > 30 µM | Ki [1]: 0.048 µM | Ki [3]: > 30 µM

NC(N)=Nc1ncc(Cl)c2ccc(S(=O)(=O)Nc3cccc(C(=O)O)c3)cc12
Ki (Plasminogen [2]): 9.8 µM | Ki [1]: 0.059 µM | Ki [3]: > 100 µM

CN(C)CCN(C1(C(=O)O)CCCC1)S(=O)(=O)c1ccc2c(Cl)cnc(N=C(N)N)c2c1
Ki (Plasminogen [2]): 32 µM | Ki [3]: 23 µM

NC(N)=Nc1nccc2ccc(S(=O)(=O)Nc3ccccc3)cc12
Ki (Plasminogen [2]): 3.2 µM | Ki [3]: 15 µM

CN(C)CCNC(=O)C1(NS(=O)(=O)c2ccc3c(Cl)cnc(N=C(N)N)c3c2)CCCC1
Ki (Plasminogen [2]): > 100 µM | Ki [1]: 0.03 µM

C[C@@H](C(=O)O)N(Cc1ccccc1)S(=O)(=O)c1ccc2c(Cl)cnc(N=C(N)N)c2c1
Ki [1]: 0.027 µM | Ki [3]: > 100 µM

CC(C)[C@H](NS(=O)(=O)c1ccc2c(Cl)cnc(N=C(N)N)c2c1)C(=O)O
Ki (Plasminogen [2]): 45 µM | Ki [1]: 0.066 µM | Ki [3]: > 100 µM

CN(CC(=O)O)S(=O)(=O)c1ccc2c(Cl)cnc(N=C(N)N)c2c1
inhibition [5]: < 50% | Ki (Plasminogen [2]): > 100 µM | Ki [3]: > 100 µM

NC(N)=Nc1ncc(Cl)c2ccc(S(=O)(=O)N(CC(=O)O)c3ccccc3)cc12
Ki (Plasminogen [2]): > 100 µM | Ki [1]: 0.029 µM | Ki [3]: > 100 µM

NC(N)=Nc1ncc(Cl)c2ccc(S(=O)(=O)Nc3ccccc3C(=O)O)cc12
Ki (Plasminogen [2]): 33 µM | Ki [1]: 0.086 µM | Ki [3]: > 100 µM

NC(N)=Nc1ncc(Cl)c2ccc(S(=O)(=O)NC3(C(=O)O)CCOCC3)cc12
Ki (Plasminogen [2]): 41 µM | Ki [3]: > 100 µM

C[C@H](NS(=O)(=O)c1ccc2c(Cl)cnc(N=C(N)N)c2c1)C(=O)O
Ki (Plasminogen [2]): 15 µM | Ki [1]: 0.021 µM

CN1CCC(NS(=O)(=O)c2ccc3c(Cl)cnc(N=C(N)N)c3c2)(C(=O)O)CC1
Ki (Plasminogen [2]): 71 µM | Ki [1]: 0.011 µM

NC(N)=Nc1nccc2ccc(S(N)(=O)=O)cc12
Ki (Plasminogen [2]): 13 µM | Ki [1]: 0.28 µM | Ki [3]: 24 µM

NC(N)=Nc1ncc(Cl)c2ccc(S(=O)(=O)N(CC(=O)O)CC3CCCC3)cc12
Ki (Plasminogen [2]): 23 µM | Ki [1]: 0.031 µM | Ki [3]: > 100 µM

NC(N)=Nc1ncc(Cl)c2ccc(S(=O)(=O)NCCC(=O)O)cc12
Ki (Plasminogen [2]): > 100 µM | Ki [1]: 0.058 µM | Ki [3]: > 100 µM

NC(N)=Nc1ncc(Cl)c2ccc(S(N)(=O)=O)cc12
inhibition [5]: < 50% | Ki (Plasminogen [2]): > 100 µM | Ki [3]: > 100 µM

CCOC(=O)C1(NS(=O)(=O)c2ccc3c(Cl)cnc(N=C(N)N)c3c2)CCCC1
inhibition (Plasminogen [6]): < 50% | Ki (Plasminogen [2]): > 100 µM | Ki [1]: 0.014 µM | Ki [3]: 23 µM

NC(N)=Nc1ncc(Cl)c2ccc(S(=O)(=O)N3CC(C(=O)O)C3)cc12
Ki [1]: 0.33 µM

NC(N)=Nc1ncc(Cl)c2ccc(S(=O)(=O)NC3(C(=O)N4CCOCC4)CCCC3)cc12
Ki (Plasminogen [2]): > 30 µM | Ki [1]: 0.0016 µM | Ki [3]: 34.4 µM

NC(N)=Nc1ncc(Cl)c2ccc(S(=O)(=O)NC3(C(=O)O)CCC3)cc12
inhibition [5]: < 50% | Ki (Plasminogen [2]): 16 µM | Ki [3]: > 100 µM

NC(N)=Nc1ncc(Cl)c2ccc(S(=O)(=O)N3CCCC3)cc12
Ki (Plasminogen [2]): > 30 µM | Ki [3]: > 30 µM

CC(C)(CNS(=O)(=O)c1ccc2c(Cl)cnc(N=C(N)N)c2c1)C(=O)O
Ki [1]: 0.043 µM

C[C@@H](NS(=O)(=O)c1ccc2c(Cl)cnc(N=C(N)N)c2c1)C(=O)O
Ki [1]: 0.028 µM

NC(N)=Nc1ncc(Cl)c2ccc(S(=O)(=O)N3CCC[C@H]3C(=O)O)cc12
Ki (Plasminogen [2]): > 100 µM | Ki [1]: 0.111 µM | Ki [3]: > 100 µM

NC(N)=Nc1ncc(Cl)c2ccc(S(=O)(=O)N3CCCC[C@@H]3C(=O)O)cc12
Ki (Plasminogen [2]): > 100 µM | Ki [3]: > 100 µM

NC(N)=Nc1nccc2c(Cl)cc(-c3cccc(C(=O)O)c3)cc12
solubility [7]: < 1 µg/mL | IC50 [8]: 8.35 µM | logD [9]: 2.3 | inhibition [10]: 3% | IC50 [11]: 6.91 µM | inhibition (Prothrombin (Bos taurus)): 2% | inhibition [12]: 0% | fraction unbound (Homo sapiens [13]): 0.002 | solubility (Homo sapiens [14]): 60 µM (≈ 20.4 µg/mL) | pKa [15]: 2.35 | Ki (Coagulation factor IX): 1.24 µM

NC(=O)[C@H]1CCCN1S(=O)(=O)c1ccc2c(Cl)cnc(N=C(N)N)c2c1
Ki [1]: 0.054 µM

NC(N)=Nc1ncc(Cl)c2ccc(S(=O)(=O)NC3(C(=O)O)CCCC3)cc12
Ki (Plasminogen [2]): 14 µM | Ki [1]: 0.0058 µM | Ki [3]: 38 µM

NC(N)=Nc1ncc(Cl)c2ccc(S(=O)(=O)NC3(C(=O)NCCO)CCCC3)cc12
Ki (Plasminogen [2]): > 100 µM | Ki [1]: 0.01 µM | Ki [3]: 108 µM

CC(C)(C)[C@@H](NS(=O)(=O)c1ccc2c(Cl)cnc(N=C(N)N)c2c1)C(=O)O
Ki (Plasminogen [2]): > 100 µM | Ki [1]: 0.022 µM | Ki [3]: > 100 µM

NC(N)=Nc1ncc(Cl)c2ccc(S(=O)(=O)N3CCOCC3)cc12
Ki [1]: 0.33 µM

NC(N)=Nc1ncc(Cl)c2ccc(S(=O)(=O)N3CCC[C@@H]3C(=O)O)cc12
inhibition [5]: < 50% | Ki (Plasminogen [2]): > 100 µM | Ki [1]: 0.0099 µM | Ki [3]: > 100 µM
